Data taken from ChEMBL document CHEMBL3045328, “Substituted N-phenylpyrazine-2-carboxamides, their synthesis and evaluation as herbicides and abiotic elicitors” (Molecules, 2007).

What was measured:
[1] = Lipophilicity, log P of the compound; assay type: physicochemical; settings: octanol/water
Chlorella vulgaris = assay: Antialgal activity in green algae Chlorella vulgaris assessed as reduction of chlorophyll content; assay type: functional, organism-based
Method in brief: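 Algal suspensions (initial Chl 0.01 mg·L-1) grown 7 days, 16 h light/8 h dark, PAR 80 μmol/m2∙s, pH 7.2, with compound at 0.83–100 μmol·L-1 (DMSO ≤0.25%, same in controls). Chl extracted into methanol, read spectrophotometrically. IC50 = concentration halving chlorophyll versus control, or % of control ± S.D.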

Spinacia oleracea = assay: Inhibition of photosynthetic electron transport in Spinacia oleracea (spinach) chloroplasts assessed as decrease in oxygen evolution measured after irradiated with 250 W halogen lamp by herbicidal assay in presence of electron acceptor 2,6-dichlorophenol-indophenol; assay type: functional; settings: L., light or radiation study
Method in brief: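 Spinach chloroplasts in phosphate buffer (0.02 mol·L-1, pH 7.2) with sucrose 0.4 mol·L-1, MgCl2 0.005 mol·L-1, NaCl 0.015 mol·L-1; chlorophyll 30 mg/L. DCPIP photoreduction followed under ~100 W/m2 halogen light through 4 cm water filter, 22 °C. Compounds in DMSO (up to 4%). IC50 = molar concentration giving 50% drop in oxygen evolution versus untreated control.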

[2] = Chlorella vulgaris, read-out: IC50

Row | SMILES | logP [1] | IC50 (Chlorella vulgaris; [2]) | IC50 (Spinacia oleracea) | IC50 (Chlorella vulgaris)
1 | Cc1cc(NC(=O)c2cnc(C(C)(C)C)cn2)ccc1Cl | 3.76 | 44 µM | 190 µM | –
2 | CC(C)(C)c1ncc(C(=O)Nc2ccccc2F)nc1Cl | 3.78 | 89 µM | 69 µM | –
3 | CN(C)C(=O)Nc1ccc(Cl)c(Cl)c1 [DCMU] | 2.76 | – | – | –
4 | CC(C)(C)c1ncc(C(=O)Nc2ccc(C(F)(F)F)cc2)nc1Cl | 4.54 | – | 184 µM | ND(Insoluble)

Continued, in another order:

Row | logP [1] | SMILES | IC50 (Chlorella vulgaris; [2]) | IC50 (Spinacia oleracea) | IC50 (Chlorella vulgaris)
5 | 3.33 | Cc1ccc(NC(=O)c2cncc(Cl)n2)cc1I | – | 51 µM | ND(Insoluble)
6 | 2.53 | Cc1cc(NC(=O)c2cncc(Cl)n2)ccc1Cl | 80 µM | 595 µM | –
